Screening data: PubChem, several laboratories
EBNA-1 inh = EBNA-1 DNA-binding inhibitors, primary screen, biochemical, fluorescence polarization | inhibition, % at 14.8 µM | 300,000 tested, 0.34% active | AID 1950, 2009; in the data active = inhibition above about 28%
Apaf1 inhib = inhibitors of human Apaf-1 apoptosome, primary screen, biochemical, DEVD-Rh110 fluorescence, uHTS; AID 489030, 2010; 330,000 tested, 0.71% active; reconstituted apoptosome caspase-3 activity; Apoptotic protease-activating factor 1 (Homo sapiens), O14727; inhibition, % at 20 µM; active = inhibition of at least 40% at 20 µM
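Assay system: Apoptosome proteins | Medium: pH 7.5 Hepes buffer with CHAPS, BSA, DTT | Also added: Cytochrome c and DEVD-Rh110 substrate | Times: 30 min plus 50 min, RT | Detection: Rhodamine 110 fluorescence at Ex 480/Em 540 nm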
GSTO1 counter = inhibitors of recombinant GSTO1, primary screen, counter-screen for RBBP9 inhibitor project, biochemical, fluorescence polarization; activity-based probe fluorescence polarization; inhibition, % at 5.96 µM; 300,000 tested, 1.1% active; AID 1974, 2009;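 active = inhibition above the campaign mean inhibition plus 3 SD, cut at about 35% in these data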
proCasp7 act = procaspase-7 activators, primary screen, counter-screen for procaspase-3 activator project, biochemical, absorbance, HTS, human | 330,000 tested, 0.093% active | recombinant procaspase-7, Ac-DEVD-pNA absorbance 405 nm; D23A/D198A/D206A triple mutant, cannot self-cleave; scale: DMSO 0, 5 µM enzyme 100 | AID 463210, 2010 | activation, % at 8.5 µM | Caspase-7 (Homo sapiens), P55210;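 active = percent activation above the screen-wide mean plus 3 SD, cut at about 25% in these data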
Target sequence (P55210 whole entry D23A/D198A/D206A): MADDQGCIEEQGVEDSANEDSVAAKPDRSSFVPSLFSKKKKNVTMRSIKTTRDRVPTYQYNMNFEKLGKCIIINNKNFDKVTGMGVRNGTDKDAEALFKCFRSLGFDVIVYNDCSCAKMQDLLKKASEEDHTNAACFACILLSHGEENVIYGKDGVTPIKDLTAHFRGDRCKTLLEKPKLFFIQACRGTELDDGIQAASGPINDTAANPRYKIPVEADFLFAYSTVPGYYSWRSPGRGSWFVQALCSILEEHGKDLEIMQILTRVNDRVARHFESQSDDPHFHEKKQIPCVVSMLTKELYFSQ
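buffer or medium = Zinc-free HEPES/NaCl buffer, pH 7.4 | material = Procaspase-7 triple mutant (PC-7 D3A) | input = 2 µM procaspase-7 mutant as dispensed | signal = Epi-absorbance of released pNA at 405 nm, two timepoints | timing = 1 h preincubation, 2 h reaction | replicates = singlicate compound testing | evaluation = % activation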
proCasp3 act = activators of human procaspase-3 D3A mutant, primary screen, biochemical, absorbance, PC-3 D3A mutant, single concentration | recombinant procaspase-3 D3A, Ac-DEVD-pNA absorbance 405 nm | Caspase-3 (Homo sapiens), P42574 | AID 463141, 2010 | activation, % at 8.5 µM | 330,000 tested, 0.11% active;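 active = activation above the mean of all tested compounds plus 3 SD, cut at about 21% in these data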
Target sequence (P42574 whole entry D9A/D28A/D175A): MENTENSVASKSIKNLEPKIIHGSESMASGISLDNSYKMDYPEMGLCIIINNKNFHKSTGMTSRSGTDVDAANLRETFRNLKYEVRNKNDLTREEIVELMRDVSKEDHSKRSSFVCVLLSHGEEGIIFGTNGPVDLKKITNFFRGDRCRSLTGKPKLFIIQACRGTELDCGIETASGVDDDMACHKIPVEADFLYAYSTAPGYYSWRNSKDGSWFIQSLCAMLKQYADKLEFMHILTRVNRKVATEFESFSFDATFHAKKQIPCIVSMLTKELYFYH
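assay system = Procaspase-3 D3A mutant | signal = absorbance at 405 nm, 0 and 120 min | times = 1 h preincubation plus 2 h reaction at 25 °C | repeats = single replicate | read-out = % activation between DMSO and enzyme-spiked controls | medium = Zinc-free HEPES saline buffer with Triton X-100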
ZTA DNA inh = ZTA (EBV) inhibition in EBNA-1 counter-screen. P03206. ZTA-DNA binding, fluorescence polarization. inhibition, % at 11 µM. 320,000 tested, 0.15% active. AID 2234; in the data active = inhibition above about 33%
EBNA-1 inh conf = EBNA-1 DNA-binding inhibitors, retest, confirmation, biochemical, fluorescence polarization, triplicate; shares compounds with EBNA-1 inh; Recombinant EBNA-1 DBD, Cy5-DNA fluorescence polarization; inhibition, % at 14.8 µM; 830 tested, 35% active; AID 2292, 2010;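 active = mean inhibition across replicates above a set limit taken from the earlier primary screen, cut at about 28% in these data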
ZTA counter trip = EBV Zta DNA binding inhibitors, counter-screen for EBNA-1 inhibitor project, biochemical, fluorescence polarization, triplicate | AID 2328, 2010 | Zta-ZRE DNA binding, Cy5 fluorescence polarization | shares compounds with EBNA-1 inh | inhibition, % at 11.1 µM | 830 tested, under 10 active;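 active = mean inhibition over triplicates above a set limit taken from the primary EBNA-1 screen, cut at about 37% in these data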;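 also: purified full length Zta protein with Cy5 labeled ZRE DNA probe; inhibitors lower polarization by freeing the labeled DNA probe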
Each line names hits and unclear results; the compound was inactive in the other large screens (follow-up assays come after a bar, where shown); ! = not confirmed by another sample. A selection: hits, their analogues and other compounds. The true share with any hit is near 1.8%.

CN(Cc1ccccc1)c1nc(CN2CCOCC2)nc2scc(-c3ccccc3)c12	none
COc1ccc(/C=C/C(=O)c2c(C)nc3ccccn23)cc1	EBNA-1 inh 69 | EBNA-1 inh conf 40 | ZTA counter trip inactive
CCOC(=O)[C@H]1[C@H]2COc3ccc(Cl)cc3[C@@H]2N2C(=O)c3ccc(Cl)cc3NC(=O)[C@@]12C	EBNA-1 inh 77 | EBNA-1 inh conf 82 | ZTA counter trip inactive
Cc1ccc(C(=O)CSc2nc(C)cc(SCc3nnc(-c4ccccc4)o3)n2)cc1	EBNA-1 inh 27.5 | EBNA-1 inh conf inactive | ZTA counter trip inactive
COc1ccc(C(=O)OCC(=O)NCC2CCCO2)c(F)c1 (configuration not stated)	none (no result: EBNA-1 inh, GSTO1 counter)
CCn1c(=O)c(C(=O)NCc2ccc(OC)c(OC)c2)c(O)c2ccccc21	EBNA-1 inh 30 | EBNA-1 inh conf inactive | ZTA counter trip inactive
COc1ccc(Cl)cc1NC(=O)CN(C)C(C)C(=O)NC(=O)NC1CCCCC1 (configuration not stated)	none
O=S(=O)(c1ccc2nc(-c3ccccc3)[nH]c2c1)N1CCN(c2ccc(Cl)cc2)CC1	EBNA-1 inh 36.8 | EBNA-1 inh conf inactive | ZTA counter trip inactive
Cc1cnc(C(=O)OCC(=O)N2C(C)CCCC2C)cn1 (configuration not stated)	none (no result: EBNA-1 inh, GSTO1 counter, ZTA DNA inh)
N#Cc1ccccc1OCC(=O)Nc1ccc(S(=O)(=O)N2CCOCC2)cc1	none (no result: EBNA-1 inh, GSTO1 counter, ZTA DNA inh)
COc1ccc(NC(=O)Cc2ccc(C)c(C)c2)cc1Cl	none
CCOc1c(C)cnc2c1c(=O)n(Cc1c(F)cccc1Cl)c(=O)n2C	none
COc1ccc2oc(C(=O)Nc3nccs3)c(C)c2c1	EBNA-1 inh 29.2 | EBNA-1 inh conf 54.8 | ZTA counter trip inactive
COc1ccc(C2CC(C(F)(F)F)n3nc(C(=O)Nc4ccc5c(c4)OCO5)cc3N2)cc1 (configuration not stated)	EBNA-1 inh 40 | EBNA-1 inh conf 110 | ZTA counter trip inactive
CCOC(=O)C1=CNS(=O)(=O)NC1c1ccc(OC(C)=O)cc1 (configuration not stated)	none (no result: EBNA-1 inh, GSTO1 counter, ZTA DNA inh)
O=C(COc1ccc(F)cc1)NCC1(N2CCCCC2)CCCCC1	none (no result: EBNA-1 inh, GSTO1 counter, proCasp7 act, proCasp3 act, ZTA DNA inh)
CCOc1ccc(NC(=S)Nc2ccc(OCC)cc2)cc1	none
O=C1Nc2cc(C(=O)NCCCN3CCCC3)ccc2S/C1=C\c1ccccc1	none
CC(=O)Oc1ccc(C(=O)Nc2ccc(S(=O)(=O)NCC3CCCO3)cc2)cc1 (configuration not stated)	none
CC(C)(C)C1CCC(=NNc2nc3ccccc3[nH]2)CC1 (configuration not stated)	none
Cc1cccc(N(C(=O)c2snc(C(N)=O)c2N)C(C(=O)NCC2CCCO2)c2ccc(N(C)C)cc2)c1C (configuration not stated)	EBNA-1 inh 40 | EBNA-1 inh conf 97 | ZTA counter trip inactive
CCOC(=O)[C@H]1[C@H]2COc3ccc(C)cc3[C@@H]2N2C(=O)c3ccc(Cl)cc3NC(=O)[C@@]12C	none (no result: EBNA-1 inh, GSTO1 counter, ZTA DNA inh)
C#CCOCCOCCOCCNc1nc(N2CCN(C(=O)[C@H]([C@@H](C)CC)n3cc(CCCN=C(N)N)nn3)CC2)nc(N2CCN(C(=O)[C@H](CCCCN)n3cc(CCCC)nn3)CC2)n1	none
O=C(Cc1ccccc1)Nc1scc(-c2ccccc2)c1C(=O)N1CCOCC1	none
O=c1c2ccccc2nc2c3ccccc3c(NCc3ccco3)nn12	EBNA-1 inh 32 | EBNA-1 inh conf inactive | ZTA counter trip inactive
Cc1cccc(COC(=O)Nc2ccc(NC(=O)c3ccccc3Cl)cc2)c1	EBNA-1 inh 48 | EBNA-1 inh conf inactive | ZTA counter trip inactive
O=[N+]([O-])c1cccc(/C=N/Nc2nc(NCc3ccccc3)nc(N3CCOCC3)n2)c1	EBNA-1 inh 49 | EBNA-1 inh conf 71 | ZTA counter trip inactive
NC(=S)N/N=C/c1ccc(/C=N/NC(N)=S)cc1	EBNA-1 inh 67.9 | EBNA-1 inh conf 34.4 | ZTA counter trip inactive
NS(=O)(=O)c1ccc(NC(=O)/C=C/c2ccc3c(c2)OCO3)cc1	EBNA-1 inh 43.8 | EBNA-1 inh conf inactive | ZTA counter trip inactive
C#CCOCCOCCOCCNc1nc(N2CCOCC2)nc(N2CCN(C(=O)[C@H]([C@@H](C)CC)n3cc(CCCN=C(N)N)nn3)CC2)n1	none
COc1ccc(/C(C)=N\Nc2nc(-c3ccccc3)cc(=O)[nH]2)cc1	EBNA-1 inh 42 | EBNA-1 inh conf inactive | ZTA counter trip inactive
Cc1ccc(NC(=O)COC(=O)/C=C/c2cccs2)cc1	EBNA-1 inh 39.0 | EBNA-1 inh conf inactive | ZTA counter trip inactive
CCN(CC)CCCN1C=C2C(=O)C(C)(OC(=O)CCC(=O)OC)C(=O)C=C2C=C1C1CC1 (configuration not stated)	none
COc1cccc(NC(=O)C2CCCN(S(=O)(=O)c3ccc(-n4cnnn4)cc3)C2)c1 (configuration not stated)	EBNA-1 inh 55.3 | EBNA-1 inh conf inactive | ZTA counter trip inactive
COc1ccc(/C=N/Nc2cc(C)nc(-n3nc(C)cc3C)n2)cc1	none
O=C(O)C1CCN(C(=O)c2ccc3c(c2)OCO3)CC1	none
Cc1ccc(S(=O)(=O)N2CCCC(C(=O)Nc3ccc(NC(=O)c4ccccn4)cc3)C2)cc1 (configuration not stated)	EBNA-1 inh 77.7 | EBNA-1 inh conf 30.8 | ZTA counter trip inactive
COc1ccc2cc(/C=N/NC(=O)CN(c3ccccc3)S(=O)(=O)c3ccccc3)c(Cl)nc2c1	EBNA-1 inh 35 | EBNA-1 inh conf inactive | ZTA counter trip inactive
O=C(Nc1ccccc1Cl)c1c(F)c(F)c(F)c(F)c1F	none
COc1ccc(CNc2nc(NCc3ccc(OC)cc3)c3[nH]cnc3n2)cc1	EBNA-1 inh 39.2 | EBNA-1 inh conf inactive | ZTA counter trip inactive
O=c1/c(=C\c2cc([N+](=O)[O-])cc([N+](=O)[O-])c2O)sc2nc3ccccc3n12	EBNA-1 inh 27 | EBNA-1 inh conf 28 | ZTA counter trip inactive
COc1ccc(CN(CCN(C)C)c2ccccn2)cc1	EBNA-1 inh active! | EBNA-1 inh conf inactive | ZTA counter trip inactive
COc1ccc2cc(C(=O)/C=C/c3cc(OC)c(OC)c(OC)c3)ccc2c1	EBNA-1 inh 47.9 | EBNA-1 inh conf inactive | ZTA counter trip inactive
CN(Cc1cccnc1)C(=O)c1ccc(Cl)c(NS(=O)(=O)c2ccc(F)cc2)c1	none (no result: EBNA-1 inh, GSTO1 counter, proCasp7 act, proCasp3 act, ZTA DNA inh)
